Source: ChEMBL document CHEMBL4689842, “EUbOPEN Chemogenomics Library wave 1” (2021)

Tested on: U2OS
Test: Multiplex assay against U2OS
Format: toxicity, cell-based
Conditions: human
In short: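 At seeding, live cells were stained with Hoechst33342, BioTracker Green Microtubule Cytoskeleton Dye, MitoTracker Red and Annexin V Alexa Fluor 680. After compound addition they were imaged on a CQ1 microscope at 37°C and 5% CO2, and CellPathfinder machine-learning gating sorted them into Hoechst high-intensity objects or normal cells, with normal cells further split into healthy, pyknosed or fragmented nuclei and pyknosed cells into mitotic or apoptotic. Tubulin, mitochondrial-mass and membrane-permeability phenotypes are given as per cents of cells with healthy nuclei.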

[1] = 12 h, 1 µM, compound concentration 1 uM, replicate 1
[2] = 12 h, 1 µM, compound concentration 1 uM, replicate 2
[3] = 12 h, 10 µM, compound concentration 10 uM, replicate 1
[4] = 12 h, 10 µM, compound concentration 10 uM, replicate 2
[5] = 24 h, 1 µM, compound concentration 1 uM, replicate 1
[6] = 24 h, 1 µM, compound concentration 1 uM, replicate 2
[7] = 24 h, 10 µM, compound concentration 10 uM, replicate 1
[8] = 24 h, 10 µM, compound concentration 10 uM, replicate 2
[9] = 48 h, 1 µM, compound concentration 1 uM, replicate 1
[10] = 48 h, 1 µM, compound concentration 1 uM, replicate 2
[11] = 48 h, 10 µM, compound concentration 10 uM, replicate 1
[12] = 48 h, 10 µM, compound concentration 10 uM, replicate 2

CC[C@H](C)C(=O)O[C@H]1C[C@@H](C)C=C2C=C[C@H](C)[C@H](CC[C@@H]3C[C@@H](O)CC(=O)O3)[C@H]21 [LOVASTATIN]
Population Apoptotic (%) [1]: 21%
Population Fragmented Nuclei (%) [1]: 13%
Population Healthy Nuclei (%) [1]: 76%
Population Hoechst High Intensity Objects (%) [1]: 12%
Population Membrane Permeable-Phenotype (%) [1]: 7%
Population Mitochondria Different-Phenotype (%) [1]: 5%
Population Mitotic Cells (%) [1]: 78%
Population Normal (%) [1]: 87%
Population Pyknosed Nuclei (%) [1]: 9%
Population Tubulin-Different-Phenotype (%) [1]: 13%
Total Cell Count [1]: 140
Population Apoptotic (%) [2]: 25%
Population Fragmented Nuclei (%) [2]: 22%
Population Healthy Nuclei (%) [2]: 68%
Population Hoechst High Intensity Objects (%) [2]: 11%
Population Membrane Permeable-Phenotype (%) [2]: 3%
Population Mitochondria Different-Phenotype (%) [2]: 6%
Population Mitotic Cells (%) [2]: 75%
Population Normal (%) [2]: 88%
Population Pyknosed Nuclei (%) [2]: 8%
Population Tubulin-Different-Phenotype (%) [2]: 3%
Total Cell Count [2]: 87
Population Apoptotic (%) [3]: 31%
Population Fragmented Nuclei (%) [3]: 20%
Population Healthy Nuclei (%) [3]: 68%
Population Hoechst High Intensity Objects (%) [3]: 10%
Population Membrane Permeable-Phenotype (%) [3]: 9%
Population Mitochondria Different-Phenotype (%) [3]: 14%
Population Mitotic Cells (%) [3]: 68%
Population Normal (%) [3]: 89%
Population Pyknosed Nuclei (%) [3]: 11%
Population Tubulin-Different-Phenotype (%) [3]: 12%
Total Cell Count [3]: 163
Population Apoptotic (%) [4]: 100%
Population Fragmented Nuclei (%) [4]: 4%
Population Healthy Nuclei (%) [4]: 90%
Population Hoechst High Intensity Objects (%) [4]: 8%
Population Membrane Permeable-Phenotype (%) [4]: 10%
Population Mitochondria Different-Phenotype (%) [4]: 12%
Population Mitotic Cells (%) [4]: 0%
Population Normal (%) [4]: 91%
Population Pyknosed Nuclei (%) [4]: 4%
Population Tubulin-Different-Phenotype (%) [4]: 20%
Total Cell Count [4]: 54
Population Apoptotic (%) [5]: 18%
Population Fragmented Nuclei (%) [5]: 6%
Population Healthy Nuclei (%) [5]: 84%
Population Hoechst High Intensity Objects (%) [5]: 7%
Population Membrane Permeable-Phenotype (%) [5]: 6%
Population Mitochondria Different-Phenotype (%) [5]: 8%
Population Mitotic Cells (%) [5]: 81%
Population Normal (%) [5]: 92%
Population Pyknosed Nuclei (%) [5]: 8%
Population Tubulin-Different-Phenotype (%) [5]: 14%
Total Cell Count [5]: 144
Population Apoptotic (%) [6]: 40%
Population Fragmented Nuclei (%) [6]: 22%
Population Healthy Nuclei (%) [6]: 70%
Population Hoechst High Intensity Objects (%) [6]: 9%
Population Membrane Permeable-Phenotype (%) [6]: 0%
Population Mitochondria Different-Phenotype (%) [6]: 4%
Population Mitotic Cells (%) [6]: 60%
Population Normal (%) [6]: 90%
Population Pyknosed Nuclei (%) [6]: 7%
Population Tubulin-Different-Phenotype (%) [6]: 4%
Total Cell Count [6]: 93
Population Apoptotic (%) [7]: 25%
Population Fragmented Nuclei (%) [7]: 13%
Population Healthy Nuclei (%) [7]: 76%
Population Hoechst High Intensity Objects (%) [7]: 6%
Population Membrane Permeable-Phenotype (%) [7]: 8%
Population Mitochondria Different-Phenotype (%) [7]: 7%
Population Mitotic Cells (%) [7]: 75%
Population Normal (%) [7]: 93%
Population Pyknosed Nuclei (%) [7]: 9%
Population Tubulin-Different-Phenotype (%) [7]: 9%
Total Cell Count [7]: 204
Population Apoptotic (%) [8]: 28%
Population Fragmented Nuclei (%) [8]: 8%
Population Healthy Nuclei (%) [8]: 79%
Population Hoechst High Intensity Objects (%) [8]: 7%
Population Mitochondria Different-Phenotype (%) [8]: 4%
Population Mitotic Cells (%) [8]: 71%
Population Normal (%) [8]: 92%
Population Pyknosed Nuclei (%) [8]: 11%
Population Tubulin-Different-Phenotype (%) [8]: 23%
Total Cell Count [8]: 74
Population Apoptotic (%) [9]: 41%
Population Fragmented Nuclei (%) [9]: 4%
Population Healthy Nuclei (%) [9]: 89%
Population Hoechst High Intensity Objects (%) [9]: 3%
Population Membrane Permeable-Phenotype (%) [9]: 4%
Population Mitochondria Different-Phenotype (%) [9]: 8%
Population Mitotic Cells (%) [9]: 58%
Population Normal (%) [9]: 96%
Population Pyknosed Nuclei (%) [9]: 5%
Population Tubulin-Different-Phenotype (%) [9]: 11%
Total Cell Count [9]: 129
Population Apoptotic (%) [10]: 0%
Population Fragmented Nuclei (%) [10]: 10%
Population Healthy Nuclei (%) [10]: 87%
Population Hoechst High Intensity Objects (%) [10]: 7%
Population Membrane Permeable-Phenotype (%) [10]: 1%
Population Mitochondria Different-Phenotype (%) [10]: 5%
Population Mitotic Cells (%) [10]: 100%
Population Normal (%) [10]: 92%
Population Pyknosed Nuclei (%) [10]: 2%
Population Tubulin-Different-Phenotype (%) [10]: 7%
Total Cell Count [10]: 89
Population Apoptotic (%) [11]: 40%
Population Fragmented Nuclei (%) [11]: 12%
Population Healthy Nuclei (%) [11]: 78%
Population Hoechst High Intensity Objects (%) [11]: 4%
Population Membrane Permeable-Phenotype (%) [11]: 3%
Population Mitochondria Different-Phenotype (%) [11]: 5%
Population Mitotic Cells (%) [11]: 60%
Population Normal (%) [11]: 95%
Population Pyknosed Nuclei (%) [11]: 8%
Population Tubulin-Different-Phenotype (%) [11]: 4%
Total Cell Count [11]: 300
Population Apoptotic (%) [12]: 33%
Population Fragmented Nuclei (%) [12]: 3%
Population Healthy Nuclei (%) [12]: 89%
Population Hoechst High Intensity Objects (%) [12]: 7%
Population Membrane Permeable-Phenotype (%) [12]: 6%
Population Mitochondria Different-Phenotype (%) [12]: 6%
Population Mitotic Cells (%) [12]: 66%
Population Normal (%) [12]: 92%
Population Pyknosed Nuclei (%) [12]: 7%
Population Tubulin-Different-Phenotype (%) [12]: 21%
Total Cell Count [12]: 96

COc1ncc(-c2ccc3nccc(-c4ccnnc4)c3c2)cc1NS(=O)(=O)c1ccc(F)cc1F [OMIPALISIB]
Population Apoptotic (%) [1]: 65%
Population Fragmented Nuclei (%) [1]: 13%
Population Healthy Nuclei (%) [1]: 67%
Population Hoechst High Intensity Objects (%) [1]: 4%
Population Membrane Permeable-Phenotype (%) [1]: 6%
Population Mitochondria Different-Phenotype (%) [1]: 3%
Population Mitotic Cells (%) [1]: 34%
Population Normal (%) [1]: 95%
Population Pyknosed Nuclei (%) [1]: 18%
Population Tubulin-Different-Phenotype (%) [1]: 9%
Total Cell Count [1]: 135
Population Apoptotic (%) [2]: 50%
Population Fragmented Nuclei (%) [2]: 46%
Population Healthy Nuclei (%) [2]: 42%
Population Hoechst High Intensity Objects (%) [2]: 7%
Population Membrane Permeable-Phenotype (%) [2]: 16%
Population Mitochondria Different-Phenotype (%) [2]: 16%
Population Mitotic Cells (%) [2]: 50%
Population Normal (%) [2]: 92%
Population Pyknosed Nuclei (%) [2]: 11%
Population Tubulin-Different-Phenotype (%) [2]: 23%
Total Cell Count [2]: 51
Population Apoptotic (%) [3]: 58%
Population Fragmented Nuclei (%) [3]: 28%
Population Healthy Nuclei (%) [3]: 37%
Population Hoechst High Intensity Objects (%) [3]: 6%
Population Membrane Permeable-Phenotype (%) [3]: 14%
Population Mitochondria Different-Phenotype (%) [3]: 15%
Population Mitotic Cells (%) [3]: 41%
Population Normal (%) [3]: 93%
Population Pyknosed Nuclei (%) [3]: 33%
Population Tubulin-Different-Phenotype (%) [3]: 15%
Total Cell Count [3]: 150
Population Apoptotic (%) [4]: 65%
Population Fragmented Nuclei (%) [4]: 33%
Population Healthy Nuclei (%) [4]: 27%
Population Hoechst High Intensity Objects (%) [4]: 7%
Population Membrane Permeable-Phenotype (%) [4]: 11%
Population Mitochondria Different-Phenotype (%) [4]: 16%
Population Mitotic Cells (%) [4]: 34%
Population Normal (%) [4]: 92%
Population Pyknosed Nuclei (%) [4]: 39%
Population Tubulin-Different-Phenotype (%) [4]: 22%
Total Cell Count [4]: 77
Population Apoptotic (%) [5]: 62%
Population Fragmented Nuclei (%) [5]: 19%
Population Healthy Nuclei (%) [5]: 61%
Population Hoechst High Intensity Objects (%) [5]: 9%
Population Membrane Permeable-Phenotype (%) [5]: 5%
Population Mitochondria Different-Phenotype (%) [5]: 4%
Population Mitotic Cells (%) [5]: 37%
Population Normal (%) [5]: 90%
Population Pyknosed Nuclei (%) [5]: 18%
Population Tubulin-Different-Phenotype (%) [5]: 14%
Total Cell Count [5]: 135
Population Apoptotic (%) [6]: 33%
Population Fragmented Nuclei (%) [6]: 43%
Population Healthy Nuclei (%) [6]: 40%
Population Hoechst High Intensity Objects (%) [6]: 11%
Population Membrane Permeable-Phenotype (%) [6]: 24%
Population Mitochondria Different-Phenotype (%) [6]: 17%
Population Mitotic Cells (%) [6]: 66%
Population Normal (%) [6]: 88%
Population Pyknosed Nuclei (%) [6]: 16%
Population Tubulin-Different-Phenotype (%) [6]: 37%
Total Cell Count [6]: 50
Population Apoptotic (%) [7]: 70%
Population Fragmented Nuclei (%) [7]: 36%
Population Healthy Nuclei (%) [7]: 25%
Population Membrane Permeable-Phenotype (%) [7]: 17%
Population Mitochondria Different-Phenotype (%) [7]: 25%
Population Mitotic Cells (%) [7]: 29%
Population Pyknosed Nuclei (%) [7]: 38%
Population Tubulin-Different-Phenotype (%) [7]: 17%
Total Cell Count [7]: 170
Population Apoptotic (%) [8]: 80%
Population Fragmented Nuclei (%) [8]: 27%
Population Healthy Nuclei (%) [8]: 22%
Population Hoechst High Intensity Objects (%) [8]: 11%
Population Membrane Permeable-Phenotype (%) [8]: 35%
Population Mitochondria Different-Phenotype (%) [8]: 28%
Population Mitotic Cells (%) [8]: 20%
Population Normal (%) [8]: 88%
Population Pyknosed Nuclei (%) [8]: 49%
Population Tubulin-Different-Phenotype (%) [8]: 42%
Total Cell Count [8]: 81
Population Apoptotic (%) [9]: 59%
Population Fragmented Nuclei (%) [9]: 23%
Population Healthy Nuclei (%) [9]: 50%
Population Hoechst High Intensity Objects (%) [9]: 12%
Population Membrane Permeable-Phenotype (%) [9]: 7%
Population Mitochondria Different-Phenotype (%) [9]: 6%
Population Mitotic Cells (%) [9]: 40%
Population Normal (%) [9]: 87%
Population Pyknosed Nuclei (%) [9]: 26%
Population Tubulin-Different-Phenotype (%) [9]: 16%
Total Cell Count [9]: 142
Population Apoptotic (%) [10]: 47%
Population Fragmented Nuclei (%) [10]: 43%
Population Healthy Nuclei (%) [10]: 32%
Population Hoechst High Intensity Objects (%) [10]: 15%
Population Membrane Permeable-Phenotype (%) [10]: 39%
Population Mitochondria Different-Phenotype (%) [10]: 43%
Population Mitotic Cells (%) [10]: 52%
Population Normal (%) [10]: 84%
Population Pyknosed Nuclei (%) [10]: 23%
Population Tubulin-Different-Phenotype (%) [10]: 56%
Total Cell Count [10]: 59
Population Apoptotic (%) [11]: 83%
Population Fragmented Nuclei (%) [11]: 37%
Population Healthy Nuclei (%) [11]: 9%
Population Hoechst High Intensity Objects (%) [11]: 15%
Population Membrane Permeable-Phenotype (%) [11]: 46%
Population Mitochondria Different-Phenotype (%) [11]: 46%
Population Mitotic Cells (%) [11]: 16%
Population Normal (%) [11]: 84%
Population Pyknosed Nuclei (%) [11]: 52%
Population Tubulin-Different-Phenotype (%) [11]: 61%
Total Cell Count [11]: 181
Population Apoptotic (%) [12]: 82%
Population Fragmented Nuclei (%) [12]: 31%
Population Healthy Nuclei (%) [12]: 19%
Population Hoechst High Intensity Objects (%) [12]: 18%
Population Membrane Permeable-Phenotype (%) [12]: 81%
Population Mitochondria Different-Phenotype (%) [12]: 72%
Population Mitotic Cells (%) [12]: 17%
Population Normal (%) [12]: 81%
Population Pyknosed Nuclei (%) [12]: 49%
Population Tubulin-Different-Phenotype (%) [12]: 72%
Total Cell Count [12]: 84
